Measurements published in ChEMBL document CHEMBL3826951, “Discovery of Benzocycloalkane Derivatives Efficiently Blocking Bacterial Virulence for the Treatment of Methicillin-Resistant S. aureus (MRSA) Infections by Targeting Diapophytoene Desaturase (CrtN)” (J Med Chem, 2016).
Calls of active or inactive are those of the source. No cut-off for these calls is given here.

Columns and labels:
[1] = molecular target: T1, 4,4'-diapophytoene desaturase (4,4'-diaponeurosporene-forming) (Staphylococcus aureus (strain Newman)) (UniProt O07855); test: Inhibition of diapophytoene desaturase in Staphylococcus aureus Newman assessed as 4,4'-diapophytoene formation by HPLC method; conditions: Staphylococcus aureus subsp. aureus str. Newman
T1 sequence (whole entry): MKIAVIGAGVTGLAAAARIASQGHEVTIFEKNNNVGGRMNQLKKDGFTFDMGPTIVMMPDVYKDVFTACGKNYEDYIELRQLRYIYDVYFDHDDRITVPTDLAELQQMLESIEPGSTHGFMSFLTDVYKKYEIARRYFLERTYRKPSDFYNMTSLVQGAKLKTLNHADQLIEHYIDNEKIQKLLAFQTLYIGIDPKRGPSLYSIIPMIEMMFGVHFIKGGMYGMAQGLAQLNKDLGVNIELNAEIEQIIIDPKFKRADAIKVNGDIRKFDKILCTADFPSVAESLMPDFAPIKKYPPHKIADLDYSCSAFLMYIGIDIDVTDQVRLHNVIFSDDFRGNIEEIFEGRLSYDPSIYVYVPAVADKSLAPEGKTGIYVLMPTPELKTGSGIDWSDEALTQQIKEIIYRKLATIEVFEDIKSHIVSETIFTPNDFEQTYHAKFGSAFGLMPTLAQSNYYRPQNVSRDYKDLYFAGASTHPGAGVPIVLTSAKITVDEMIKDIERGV

[2] = Aqueous solubility of the compound in water after 24 hrs by HPLC method; format: physicochemical
How it was run: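 Excess solid stirred in pure water for 24 h, then filtered. Filtrate analysed by HPLC (10 µL injection). Concentration read against a calibration curve of peak area versus concentration, built from methanol solutions at 50–800 µg/mL.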

Staphylococcus aureus [3] = test: Effect on Staphylococcus aureus Newman growth at 0.2 mM after overnight incubation by plate reader method; format: organism-based; conditions: 200 µM
How it was run: (§1)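 DMSO stock (20 mM) diluted in TSB to final 0.2 or 0.05 mM, overlaid with paraffin, pre-warmed 4 h at 37 °C. Overnight cultures adjusted to OD600 ~1.0 and inoculated to final OD600 ≈ 0.05. DMSO-matched growth controls. Incubated overnight at 37 °C; OD600 read every 30 min.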

Staphylococcus aureus [4] = test: Effect on methicillin-resistant Staphylococcus aureus USA400 MW2 growth at 0.05 mM after overnight incubation by plate reader method; format: organism-based; conditions: 50 µM; how it was run: as §1
Staphylococcus aureus [5] = test: Effect on methicillin-resistant Staphylococcus aureus USA300 LAC growth at 0.2 mM after overnight incubation by plate reader method; format: organism-based; conditions: 200 µM; how it was run: as §1
Staphylococcus aureus [6] = test: Effect on methicillin-resistant Staphylococcus aureus Mu 50 growth at 0.05 mM after overnight incubation by plate reader method; format: organism-based, Mu50; conditions: 50 µM; how it was run: as §1
Staphylococcus aureus [7] = test: Sensitization of Staphylococcus aureus Newman to H2O2-induced killing assessed as cell survival at 1 uM pre-incubated for 24 hrs before H2O2 exposure for 30 mins by serial dilution method (reference value: 30.43%); format: functional
Staphylococcus aureus [8] = test: Sensitization of methicillin-resistant Staphylococcus aureus USA400 MW2 to H2O2-induced killing assessed as cell survival at 1 uM pre-incubated for 24 hrs before H2O2 exposure for 30 mins by serial dilution method (reference value: 14.17%); format: functional
Staphylococcus aureus [9] = test: Sensitization of methicillin-resistant Staphylococcus aureus USA300 LAC to H2O2-induced killing assessed as cell survival at 1 uM pre-incubated for 24 hrs before H2O2 exposure for 30 mins by serial dilution method (reference value: 15.83%); format: functional
Staphylococcus aureus [10] = test: Sensitization of methicillin-resistant Staphylococcus aureus Mu 50 to H2O2-induced killing assessed as cell survival at 1 uM pre-incubated for 24 hrs before H2O2 exposure for 30 mins by serial dilution method (reference value: 30.67%); format: functional; conditions: Mu50
Staphylococcus aureus [11] = test: Sensitization of Staphylococcus aureus Newman to human whole blood assessed as cell survival at 1 uM after 6 hrs by serial dilution method (reference value: 26.67%); format: functional
Staphylococcus aureus [12] = test: Sensitization of methicillin-resistant Staphylococcus aureus USA400 MW2 to human whole blood assessed as cell survival at 1 uM after 6 hrs by serial dilution method (reference value: 10.8%); format: functional; conditions: MW2 USA400, 6 h
Staphylococcus aureus [13] = test: Sensitization of methicillin-resistant Staphylococcus aureus USA300 LAC to human whole blood assessed as cell survival at 1 uM after 6 hrs by serial dilution method (reference value: 12.17%); format: functional; conditions: LAC USA300, 6 h
Staphylococcus aureus [14] = test: Sensitization of methicillin-resistant Staphylococcus aureus Mu 50 to human whole blood assessed as cell survival at 1 uM after 6 hrs by serial dilution method (reference value: 16.11%); format: functional; conditions: Mu50, 6 h
Staphylococcus aureus [15] = test: Attenuation of Staphylococcus aureus Newman virulence in BALB/c mouse lethal infection model assessed as mouse survival administered ip every 12 hrs for 108 hrs followed by 2 x 10^7 CFU bacterial challenge after first 12 hrs of compound dosing measured 4 days post challenge; format: functional
How it was run: (§2)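 Female BALB/c mice, 6-8 weeks old, kept specific pathogen-free. Dosed ip at 50 or 200 mg/kg every 12 h for 108 h (4.5 d). Challenged 12 h after the first dose with 2 × 10^7 CFU S. aureus Newman. Mortality followed; n = 15; log-rank test.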

Staphylococcus aureus [16] = test: (§3) Attenuation of Staphylococcus aureus Newman virulence in BALB/c mouse systemic infection model assessed as decrease in bacterial survival in kidney at 50 mg/kg, ip administered every 12 hrs for 108 hrs followed by bacterial challenge after first 12 hrs of compound dosing measured 5 days post infection; format: functional
How it was run: (§4)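 Abscess model in female BALB/c mice, 6-8 weeks old. Dosed ip every 12 h for 108 h; retro-orbital challenge with 1 × 10^7 CFU Newman in 100 µL at 12 h. Sacrificed day 5. Kidneys and hearts homogenised in PBS plus 0.1% Triton X-100 and plated on TSA for CFU. n = 13; two-tailed Mann-Whitney.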

Staphylococcus aureus [17] = test: as §3, with “heart” for “kidney”; format: functional; how it was run: as §4
Staphylococcus aureus [18] = test: Attenuation of Staphylococcus aureus Newman virulence in BALB/c mouse lethal infection model assessed as mouse survival administered ip every 12 hrs for 108 hrs followed by 2 x 10^7 CFU bacterial challenge after first 12 hrs of compound dosing measured 8 days post challenge; format: functional; how it was run: as §2
Staphylococcus aureus [19] = test: (§5) Attenuation of methicillin-resistant Staphylococcus aureus USA400 MW2 virulence in BALB/c mouse systemic infection model assessed as decrease in bacterial burden in liver at 50 mg/kg, ip administered every 12 hrs for 108 hrs followed by bacterial challenge after first 12 hrs of compound dosing measured 5 days post infection; format: functional
How it was run: (§6)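 Female BALB/c mice, 6-8 weeks old. Dosed ip every 12 h for 108 h. Challenged with 100 µL at 12 h: 1.6 × 10^8 CFU Mu50 or 4 × 10^7 CFU USA400 MW2. Sacrificed 5 days post-infection. Livers and kidneys homogenised in PBS/0.1% Triton X-100, serially plated on TSA, CFU counted; two-tailed Mann-Whitney.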

Staphylococcus aureus [20] = test: as §5, with “survival” for “burden”, “kidney” for “liver”, “200” for “50”; format: functional; how it was run: as §6
Staphylococcus aureus [21] = test: as §5, with “survival” for “burden”, “kidney” for “liver”; format: functional; how it was run: as §6
Staphylococcus aureus [22] = test: as §5, with “Mu 50” for “USA400 MW2”, “survival” for “burden”; format: functional, Mu50; how it was run: as §6
Staphylococcus aureus [23] = test: (§7) Attenuation of methicillin-resistant Staphylococcus aureus Mu 50 virulence in BALB/c mouse systemic infection model assessed as decrease in bacterial survival in kidney at 200 mg/kg, ip administered every 12 hrs for 108 hrs followed by bacterial challenge after first 12 hrs of compound dosing measured 5 days post infection; format: functional, Mu50; how it was run: as §6
Staphylococcus aureus [24] = test: as §7, with “50” for “200”; format: functional, Mu50; how it was run: as §6
Trichophyton rubrum = test: Antifungal activity against naftifine-sensitive Trichophyton rubrum after 7 days by serial dilution method; format: functional
How it was run: (§8)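 Broth serial dilution in 96-well plates per NCCLS recommendations. Medium: RPMI 1640 buffered with 0.165 M MOPS. Fungi were ATCC strains or clinical isolates.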

Nannizzia gypsea = test: Antifungal activity against naftifine-sensitive Microsporum gypseum after 7 days by serial dilution method; format: functional; how it was run: as §8
[25] = test system: Trichophyton mentagrophytes; test: Antifungal activity against naftifine-sensitive Trichophyton mentagrophytes after 7 days by serial dilution method; format: functional; how it was run: as §8
Trichophyton verrucosum = test: Antifungal activity against naftifine-sensitive Trichophyton verrucosum after 7 days by serial dilution method; format: functional; how it was run: as §8
Staphylococcus aureus [26] = test: as §7, with “liver” for “kidney”; format: functional, Mu50; how it was run: as §6
Staphylococcus aureus [27] = test: as §5, with “200” for “50”; format: functional; how it was run: as §6
[28] = molecular target: T2, 4,4'-diapophytoene synthase (Staphylococcus aureus, UniProt A9JQL9); test: Inhibition of Staphylococcus aureus ATCC 27659 full length His-tagged dehydrosqualene synthase expressed in Escherichia coli BL21 (DE3) cells assessed as reduction in staphyloxanthin pigment formation after 72 hrs by spectrophotometric analysis
T2 sequence (A9JQL9 whole entry): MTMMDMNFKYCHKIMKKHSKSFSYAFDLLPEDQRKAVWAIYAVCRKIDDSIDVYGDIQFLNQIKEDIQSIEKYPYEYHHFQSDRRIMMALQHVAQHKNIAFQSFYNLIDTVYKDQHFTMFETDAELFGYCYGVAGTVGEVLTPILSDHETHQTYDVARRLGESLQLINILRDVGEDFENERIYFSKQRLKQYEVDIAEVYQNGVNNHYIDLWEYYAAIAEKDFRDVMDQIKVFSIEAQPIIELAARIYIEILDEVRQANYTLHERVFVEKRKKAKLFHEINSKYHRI

COc1ccc(/C=C/CN(C)Cc2ccc3c(c2)CCCCC3)cc1.Cl
inhibition [1]: Active | solubility at 24 h [2]: 4240 µg/mL | Activity (Staphylococcus aureus [3]): Non-toxic | Activity (Staphylococcus aureus [4]): Non-toxic | Activity (Staphylococcus aureus [5]): Non-toxic | Activity (Staphylococcus aureus [6]): Non-toxic | survival at 1 µM (Staphylococcus aureus [7]): 0.83% | survival at 1 µM (Staphylococcus aureus [8]): 0.96% | survival at 1 µM (Staphylococcus aureus [9]): 0.98% | survival at 1 µM (Staphylococcus aureus [10]): 4.44% | survival at 1 µM (Staphylococcus aureus [11]): 1.83% | survival at 1 µM (Staphylococcus aureus [12]): 0.2% | survival at 1 µM (Staphylococcus aureus [13]): 0.95% | survival at 1 µM (Staphylococcus aureus [14]): 0.4% | Survival (Staphylococcus aureus [15]): 83% | Activity (Staphylococcus aureus [16]): 1.17 log10CFU | Activity (Staphylococcus aureus [17]): 1.62 log10CFU | Survival (Staphylococcus aureus [18]): >60% | Activity (Staphylococcus aureus [19]): 3.87 log10CFU | Activity (Staphylococcus aureus [20]): 99.5% | Activity (Staphylococcus aureus [21]): 99.5% | Activity (Staphylococcus aureus [22]): 2.44 log10CFU | Activity (Staphylococcus aureus [23]): 2.27 log10CFU | Activity (Staphylococcus aureus [24]): 0.99 log10CFU | MIC=<80 (Trichophyton rubrum): 8 µg/mL | MIC=<80 (Nannizzia gypsea): 16 µg/mL | MIC=<80 [25]: 8 µg/mL | MIC=<80 (Trichophyton verrucosum): 8 µg/mL

O=P([O-])([O-])C(CCCc1cccc(Oc2ccccc2)c1)S(=O)(=O)[O-].[K+].[K+].[K+] (stereo not given)
Activity (Staphylococcus aureus [26]): 2.84 log10CFU | Activity (Staphylococcus aureus [27]): 1.59 log10CFU | Activity (Staphylococcus aureus [19]): inactive | Activity (Staphylococcus aureus [22]; Mu50): Active | Activity (Staphylococcus aureus [23]): 0.3 log10CFU | Activity (Staphylococcus aureus [24]; Mu50, Feces): inactive | IC50 [28]: 83.4 nM
